# Experimental data published in ChEMBL document CHEMBL3621047, “Quaternary Indolizidine and Indolizidone Iminosugars as Potential Immunostimulating and Glycosidase Inhibitory Agents: Synthesis, Conformational Analysis, Biological Activity, and Molecular Docking Study” (J Med Chem, 2015).
# Calls of active or inactive are those of the source. The rule behind the calls is not given here.
# Legend:
# [1] = system: Splenocyte; experiment: Immunostimulating activity in Swiss albino mouse Splenocytes assessed as ConA-induced cell proliferation > 5 uM after 72 hrs by MTT assay; format: functional, cell-based
# [2] = system: Aspergillus niger; experiment: Inhibition of aspergillus niger alpha-galactosidase at 1 mM using 10 mM p-nitrophenyl-alpha-D-galactopyranoside as substrate
# Procedure, shortened: (§1)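 Galactosidase (0.1 U cm−3) was preincubated with compound 1 h at 37 °C. Reaction used 10 mM p-nitrophenyl-α- or β-D-galactopyranoside in 200 mM sodium acetate, 10 min at 37 °C, stopped with 200 mM borate pH 9.8. Read at 420 nm. NI means no 50% inhibition at 1 mM. Five assays averaged.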
# [3] = target: T1, Alpha-mannosidase (Canavalia ensiformis) (UniProt C0HJB3); experiment: Inhibition of jack bean alpha-mannosidase at 1 mM using 10 mM p-nitrophenyl-alpha-D-mannopyranoside as substrate
# T1 sequence (whole entry): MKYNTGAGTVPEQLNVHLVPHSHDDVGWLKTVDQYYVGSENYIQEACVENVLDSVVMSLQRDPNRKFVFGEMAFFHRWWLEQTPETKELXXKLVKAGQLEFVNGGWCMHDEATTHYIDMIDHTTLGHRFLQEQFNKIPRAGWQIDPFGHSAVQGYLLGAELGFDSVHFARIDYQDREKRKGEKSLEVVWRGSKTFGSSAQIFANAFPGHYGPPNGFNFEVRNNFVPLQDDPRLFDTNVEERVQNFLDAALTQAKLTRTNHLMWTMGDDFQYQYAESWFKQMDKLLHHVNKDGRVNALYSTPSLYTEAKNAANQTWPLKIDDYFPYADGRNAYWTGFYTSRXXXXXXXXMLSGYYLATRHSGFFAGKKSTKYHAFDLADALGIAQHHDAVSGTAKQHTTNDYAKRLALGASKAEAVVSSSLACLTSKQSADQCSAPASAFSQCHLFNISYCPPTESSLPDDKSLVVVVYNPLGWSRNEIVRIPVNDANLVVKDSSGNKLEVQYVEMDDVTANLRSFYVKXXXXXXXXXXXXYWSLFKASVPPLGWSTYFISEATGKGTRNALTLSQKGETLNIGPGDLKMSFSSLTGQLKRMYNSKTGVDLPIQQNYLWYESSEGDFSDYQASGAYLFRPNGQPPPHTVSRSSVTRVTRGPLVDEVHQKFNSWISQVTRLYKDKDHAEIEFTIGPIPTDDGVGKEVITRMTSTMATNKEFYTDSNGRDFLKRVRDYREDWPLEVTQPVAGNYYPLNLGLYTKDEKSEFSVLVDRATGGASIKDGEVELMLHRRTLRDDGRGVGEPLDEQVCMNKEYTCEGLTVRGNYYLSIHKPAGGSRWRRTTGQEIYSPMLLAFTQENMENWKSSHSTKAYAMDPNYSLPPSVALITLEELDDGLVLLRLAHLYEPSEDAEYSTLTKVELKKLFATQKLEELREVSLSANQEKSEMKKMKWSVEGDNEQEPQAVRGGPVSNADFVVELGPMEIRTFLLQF
# Procedure, shortened: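 Jack bean α-mannosidase (0.1 U/cm3) was preincubated with inhibitor for 1 h at 37 °C. Substrate was 10 mM p-nitrophenyl α-D-mannopyranoside in 100 mM citrate pH 4.5, reacted 10 min at 37 °C. The reaction was stopped with 200 mM borate pH 9.8 and absorbance read at 420 nm. Ki came from Lineweaver–Burk plots; average of five assays. NI means under 50% inhibition at 1 mM.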
# [4] = Inhibition of bovine liver beta-glucosidase using 10 mM p-nitrophenyl-[…]-D-glucopyranoside as substrate; set-up: species or system Bos taurus
# [5] = system: Splenocyte; experiment: Immunostimulating activity in Swiss albino mouse Splenocytes assessed as increase in ConA-induced IFN-gamma secretion at 2.5 uM by ELISA; format: functional, cell-based
# Procedure, shortened: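 IFN-γ was measured by ELISA in supernatants of splenocytes (2 × 10^6 cells/well). Cells were unstimulated, stimulated with Con A (10 μM), or given Con A plus compound (2.5 or 5 μM) for 24 h. Mean ± SEM, n = 5.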
# [6] = system: Splenocyte; experiment: Immunostimulating activity in Swiss albino mouse Splenocytes assessed as increase in ConA-induced cell proliferation upto 2.5 uM after 72 hrs by MTT assay; format: functional, cell-based
# Procedure, shortened: (§2)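 Swiss albino mouse splenocytes (2 × 10^6 cells/well) were treated with Con A alone or with test samples at final 0.5, 1, 2.5 and 5 μM. Con A is given as final 10 μg/mL in methods and 10 μM in text. Cells were held 72 h at 37 °C, 5% CO2, in RPMI with 10% FCS, then read by MTT. Values are % of Con A-treated cells (100%), mean ± SEM, n = 5.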
# [7] = target: T2, Beta-galactosidase (Bos taurus) (UniProt Q58D55); experiment: Inhibition of bovine liver beta-galactosidase at 1 mM using 10 mM p-nitrophenyl-beta-D-galactopyranoside as substrate; procedure, shortened: as §1
# T2 sequence (whole entry): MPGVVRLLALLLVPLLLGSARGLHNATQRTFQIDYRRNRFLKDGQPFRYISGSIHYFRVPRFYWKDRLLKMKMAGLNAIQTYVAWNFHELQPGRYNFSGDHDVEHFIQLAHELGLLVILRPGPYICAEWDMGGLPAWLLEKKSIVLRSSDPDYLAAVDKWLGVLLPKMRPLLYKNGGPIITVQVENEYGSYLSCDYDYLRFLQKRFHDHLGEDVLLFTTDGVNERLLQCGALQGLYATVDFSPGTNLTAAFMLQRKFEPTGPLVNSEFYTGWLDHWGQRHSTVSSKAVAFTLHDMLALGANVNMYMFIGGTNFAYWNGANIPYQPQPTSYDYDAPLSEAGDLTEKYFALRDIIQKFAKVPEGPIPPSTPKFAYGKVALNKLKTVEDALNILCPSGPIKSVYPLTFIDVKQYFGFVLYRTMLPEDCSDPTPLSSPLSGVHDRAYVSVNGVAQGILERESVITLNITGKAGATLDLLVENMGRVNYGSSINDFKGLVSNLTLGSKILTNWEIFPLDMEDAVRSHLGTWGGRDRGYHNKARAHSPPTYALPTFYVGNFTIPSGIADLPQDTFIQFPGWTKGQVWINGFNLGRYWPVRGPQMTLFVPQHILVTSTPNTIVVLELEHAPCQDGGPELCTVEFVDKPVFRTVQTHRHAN
# [8] = system: Splenocyte; experiment: Immunostimulating activity in Swiss albino mouse Splenocytes assessed as increase in IL-6 secretion at 2.5 uM by ELISA in presence of 10 uM ConA relative to control; format: functional
# Procedure, shortened: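 Splenocytes (2 × 10^6 cells/well) were stimulated with 10 μM Con A plus compound (2.5 or 5 μM). Supernatant IL-6 was measured by sandwich ELISA: sample 2 h at 37 °C, biotinylated antibody 1 h, streptavidin–HRP, then substrate in the dark. Absorbance was read at 550 nm with 450 nm correction against an IL-6 standard curve. Mean ± SEM, n = 5.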
# [9] = system: Splenocyte; experiment: Immunostimulating activity in Swiss albino mouse Splenocytes assessed as decrease in ConA-induced IL-4 secretion at 2.5 uM by ELISA; format: functional
# Procedure, shortened: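 Supernatants came from Con A-stimulated splenocytes (2 × 10^6 cells/well) with compound at 2.5 or 5 μM. They were spun 2000g for 5 min and stored at −70 °C. IL-4 was measured by ELISA: sample 2 h at 37 °C, then peroxidase conjugate 1 h, substrate developed in the dark. Absorbance was read at 550 nm with 450 nm correction and quantified from an IL-4 standard curve. n = 5.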
# [10] = Cytotoxicity against Swiss albino mouse Splenocytes assessed as cell proliferation at 0.5 to 5 uM after 72 hrs by MTT assay; format: cell-based; conditions: splenocyte; procedure, shortened: as §2
# [11] = system: Oryza sativa; experiment: Inhibition of rice alpha-glucosidase at 1 mM using 10 mM p-nitrophenyl-alpha-D-glucopyranoside as substrate
# Procedure, shortened: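 Rice α-glucosidase (0.1 U cm−3) was preincubated with compound 1 h at 37 °C. Reaction used 10 mM p-nitrophenyl-α-D-glucopyranoside in 100 mM phosphate pH 6.8, 10 min at 37 °C, stopped with 0.1 M Na2CO3. p-Nitrophenol was read at 420 nm. NI means no 50% inhibition at 1 mM. Ki came from Lineweaver–Burk plots. Average of five assays.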
# [12] = Immunostimulating activity in Swiss albino mouse Splenocytes assessed as increase in ConA-induced cell proliferation at 1 uM after 72 hrs by MTT assay; format: functional, Splenocyte; procedure, shortened: as §2
# [13] = Immunostimulating activity in Swiss albino mouse Splenocytes assessed as increase in ConA-induced cell proliferation at 0.5 uM after 72 hrs by MTT assay; format: functional, Splenocyte; procedure, shortened: as §2
# [14] = Inhibition of aspergillus niger alpha-galactosidase using 10 mM p-nitrophenyl-alpha-D-galactopyranoside as substrate
# Procedure, shortened: (§3)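 Enzyme (0.1 U/cm3; A. niger α-galactosidase or bovine liver β-galactosidase) was preincubated with inhibitor for 1 h at 37 °C. Substrate was 10 mM p-nitrophenyl α- or β-D-galactopyranoside in 200 mM sodium acetate, reacted 10 min at 37 °C. The reaction was stopped with 200 mM borate pH 9.8 and released p-nitrophenol read at 420 nm. Ki came from Lineweaver–Burk plots; values are the average of five assays.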
# [15] = target: T3, Alpha-mannosidase (Canavalia ensiformis, UniProt C0HJB3); experiment: Inhibition of jack bean alpha-mannosidase using 10 mM p-nitrophenyl-alpha-D-mannopyranoside as substrate
# T3 sequence (C0HJB3 whole entry): T1 sequence (whole entry)
# Procedure, shortened: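 Jack bean α-mannosidase (0.1 U cm−3) was preincubated with compound 1 h at 37 °C. Reaction used 10 mM p-nitrophenyl-α-D-mannopyranoside in 100 mM citrate pH 4.5, 10 min at 37 °C, stopped with 200 mM borate pH 9.8. Read at 420 nm. IC50 and Ki were determined, Ki from Lineweaver–Burk double-reciprocal plots. Mean of five assays.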
# [16] = Immunostimulating activity in Swiss albino mouse Splenocytes assessed as increase in ConA-induced cell proliferation at 5 uM after 72 hrs by MTT assay; format: functional, Splenocyte; procedure, shortened: as §2
# [17] = target: T4, Beta-galactosidase (Bos taurus, UniProt Q58D55); experiment: Inhibition of bovine liver beta-galactosidase using 10 mM p-nitrophenyl-beta-D-galactopyranoside as substrate; procedure, shortened: as §3
# T4 sequence (Q58D55 whole entry): T2 sequence (whole entry)
# [18] = Immunostimulating activity in Swiss albino mouse Splenocytes assessed as increase in ConA-induced cell proliferation at 2.5 uM after 72 hrs by MTT assay; format: functional, Splenocyte; procedure, shortened: as §2
Compound,Activity [1],IC50 [4],Ki [4],Activity [5],Activity [6],fold change (FC) [8],inhibition at 2.5 µM [9],Activity [10],inhibition [11],other results
O=C1CC[C@@]2(COCc3ccccc3)[C@@H](O)[C@H](O)[C@H](O)CN12,inactive,342000 nM,113000 nM,Active,Active,4.9,40%,Non-toxic,< 50%,inhibition [2]: < 50%; inhibition [3]: < 50%; inhibition [7]: < 50%
O=C1CC[C@]2(CO)[C@@H](O)[C@H](O)[C@@H](O)CN12,inactive,22000 nM,11000 nM,Active,Active,12.1,57%,Non-toxic,< 50%,Activity [12]: 80%; Activity [13]: 13%; IC50 [14]: 420 nM; Ki [14]: 330 nM; IC50 [15]: 56 nM; Ki [15]: 35 nM; Activity [16]: 103%; IC50 [17]: 800 nM; Ki [17]: 200 nM; Activity [18]: 130%
